The values below come from ChEMBL document CHEMBL4028860 (PLoS One, 2017).

Calls of active or inactive are those of the source. No cut-off for these calls is given here.

In data set [1] the test system is THP-1. In words: Cytotoxicity against human THP1 cells assessed as reduction in cell viability by CellTiterGlo assay. In kind it is cell-based. For orientation: ATP-based viability assays read luminescence as a measure of living cells.
Data set [2] deals with T1, Cyclic GMP-AMP synthase (Homo sapiens, UniProt Q8N884). In words: Inhibition of cGAS in human THP1 cells assessed as reduction in salmon sperm dsDNA-induced IFN-beta expression preincubated for 1 hr followed by dsDNA stimulation for 12 hrs by luciferase reporter gene assay. The format is cell-based.
T1 sequence (Q8N884 whole entry, the tested form may be a part): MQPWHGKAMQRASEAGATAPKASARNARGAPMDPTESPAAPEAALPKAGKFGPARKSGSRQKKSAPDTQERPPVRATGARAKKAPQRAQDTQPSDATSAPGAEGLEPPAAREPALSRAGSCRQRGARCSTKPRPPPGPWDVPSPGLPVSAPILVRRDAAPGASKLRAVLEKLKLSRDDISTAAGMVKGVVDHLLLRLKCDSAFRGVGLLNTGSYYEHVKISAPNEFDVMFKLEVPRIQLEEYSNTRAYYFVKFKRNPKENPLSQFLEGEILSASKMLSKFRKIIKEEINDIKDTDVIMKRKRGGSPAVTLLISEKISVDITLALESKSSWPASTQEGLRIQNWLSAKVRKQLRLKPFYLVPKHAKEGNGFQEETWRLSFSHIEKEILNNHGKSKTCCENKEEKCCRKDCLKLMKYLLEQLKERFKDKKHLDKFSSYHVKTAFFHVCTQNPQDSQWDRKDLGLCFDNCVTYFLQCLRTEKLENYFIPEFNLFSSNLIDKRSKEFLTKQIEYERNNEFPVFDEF
In data set [3] the target is T1, Cyclic GMP-AMP synthase. Briefly: Inhibition of human cGAS (2 to 522 residues) expressed in Sf9 insect cells assessed as reduction in cGAMP level using ISD DNA as substrate in presence of ATP and GTP incubated for 1 hr followed by Cy5-labeled cGAMP addition measured after 1 hr by fluorescence polarization assay. A digest of the protocol: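 Enzyme reaction uses 100 nM cGAS, 100 nM ISD DNA, 1 mM ATP and 0.3 mM GTP in Hepes/NaCl/Tween-20/MgCl2 buffer, pH 7.5, with compounds. Run 1 h at room temperature, then stopped with 50 mM EDTA. Fluorescence polarization read with 620 nm excitation.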
For orientation: Polarisation of emitted light reports the rotation of a fluorescent probe.

On to `O=C(NCCO)c1cnn2c(O)cc(-c3ccccc3)nc12`, for which the Activity entry in data set [1] is reported as “Non-Toxic”. In addition, in data set [2], the inhibition entry is “inactive”.
In the case of `Oc1cc(-c2ccccc2)nc2nnnn12`, in data set [3], the 50% inhibitory concentration (IC50) (in general, the concentration at which inhibition is half-maximal) stood at 78 µM.
With `O=C(N[C@H]1CCCC[C@H]1C(=O)O)c1cnn2c(O)cc(-c3ccccc3)nc12`, the Activity result in data set [1] is recorded as “Non-Toxic”.
For the compound `O=C(O)CNC(=O)c1cnn2c(O)cc(-c3ccccc3)nc12`, the Activity result in data set [1] is reported as “Non-Toxic”. Besides, in data set [2], the inhibition entry is “inactive”.
For `C[C@@H](CO)NC(=O)c1cnn2c(O)cc(-c3ccccc3)nc12`, in that order: “Non-Toxic” and “inactive”.
On to `O=C(NCCCNc1nc(Nc2cccc(NC(=O)N3CCCC3)c2)ncc1I)c1cccs1` [BX-795], for which the Activity entry in data set [1] is on record as “Non-Toxic”.
